Measurements gathered from unrelated publications.
Each line is one published result; the experiments were not run side by side. pIC50: −log10 of the molar value.
UGT1A6: UDP-glucuronosyltransferase 1A6 (UGT1A6, Homo sapiens, UniProt P19224)

CCOP(=O)(OCC)[C@@H]1C[C@H](n2cc(Cn3ccc(NC(C)=O)nc3=O)nn2)ON1C (racemic)
CC50 (HeLa; cell growth or viability; 72 h): > 250 µM

Cc1ccn2c(C(=O)N3CCN(CCn4cc(-c5ccc(C(C)(C)C)cc5)nn4)CC3)c(C)nc2c1
CC50 (HeLa; cell growth or viability, resazurin): > 100 µM

C[C@@H]1[C@H](O)[C@@H](C)/C=C/C=C/C=C/C=C/C=C/C=C/C=C/[C@H](O[C@@H]2O[C@H](C)[C@@H](O)[C@H](N)[C@@H]2O)C[C@@H]2O[C@](O)(C[C@@H](O)C[C@@H](O)[C@H](O)CC[C@@H](O)C[C@@H](O)CC(=O)O[C@H]1C)C[C@H](O)[C@H]2C(=O)O
haemolysis (haemolysis; human; 0.5 µg/mL, 1 h): 3.73%

C=CC(=O)N(C)CCOc1c(N)ncnc1-c1cc(F)cc(NC(=O)c2ccc(C3CC3)cc2F)c1C
Km (Cytochrome P450 2B6 (CYP2B6, Homo sapiens, UniProt P20813); enzyme activity, substrate; 10 min, pH 7.4): 1.3 µM

OC(Cn1cncn1)(Cn1cncn1)c1ccc(F)cc1F
haemolysis (haemolysis; human; 8 µg/mL, 1 h): 4.52%

Fc1ccc(-c2csc(NN=Cc3cccs3)n2)cc1
haemolysis (haemolysis; human; 50 µM, 30 min, pH 7.4): 32.4%

C[C@@H](Cn1ccc(-c2ccc(C#N)c(Cl)c2)n1)NC(=O)c1cc([C@@H](C)O)[nH]n1
pIC50 (UGT1A6; enzyme activity, inhibitor; human, liver microsomes): < 4.00

COc1cccc(-n2cc(CN3CCN(C(=O)c4c(C)nc5ccc(Cl)cn45)CC3)nn2)c1
CC50 (HeLa; cell growth or viability, resazurin): > 100 µM

CCOc1ccccc1C=NNc1nc(-c2ccc(F)cc2)cs1
haemolysis (haemolysis; human; 10 µM, 30 min, pH 7.4): 0%

CN(CCC(=O)O)C(=O)c1ccc2c(c1)CC[C@@H]1[C@@H]2CC[C@]2(C)C(c3cncc(F)c3)=CC[C@@H]12
pIC50 (UGT1A6; enzyme activity, inhibitor): < 4.52

Oc1ccc(Cl)cc1C=NNc1nc(-c2ccc(F)cc2)cs1
haemolysis (haemolysis; human; 50 µM, 30 min, pH 7.4): 21.2%

Cc1nc2ccc(Cl)cn2c1C(=O)N1CCN(Cc2cn(-c3cccc(C(F)(F)F)c3)nn2)CC1
CC50 (HeLa; cell growth or viability, resazurin): > 100 µM

CC(=NNc1nc(-c2ccc(F)cc2)cs1)c1cccc(Br)c1
haemolysis (haemolysis; human; 10 µM, 30 min, pH 7.4): 0%

CCOP(=O)(OCC)[C@@H]1C[C@H](n2cc(Cn3ccc(=O)[nH]c3=O)nn2)ON1C (racemic)
CC50 (HeLa; cell growth or viability; 72 h): > 250 µM

CC(CCc1ccccc1)=NNc1nc(-c2ccc(F)cc2)cs1
haemolysis (haemolysis; human; 50 µM, 30 min, pH 7.4): 8.38%

CCOP(=O)(OCC)[C@@H]1C[C@@H](n2cc(Cn3cc(C)c(=O)[nH]c3=O)nn2)ON1C (racemic)
CC50 (HEL; cell growth or viability; 72 h): > 100 µM

Cc1cc(C)cc(-n2cc(CN3CCN(C(=O)c4c(C)nc5ccc(Cl)cn45)CC3)nn2)c1
CC50 (HeLa; cell growth or viability, resazurin): > 100 µM

Oc1c(Br)cc(Cl)c2cccnc12
CL/F (Sprague-Dawley rat, plasma; oral, 20 mg/kg): 85 mL/min/kg

CCc1ccc(-n2cc(CN3CCN(C(=O)c4c(C)nc5cc(C)ccn45)CC3)nn2)cc1
CC50 (HeLa; cell growth or viability, resazurin): > 100 µM

CCN(CC)CCCC(C)Nc1ccnc2cc(Cl)ccc12 (stereo not drawn)
haemolysis (haemolysis; human; 10 mM, 45 min): 15.4%

CCCCCCCCCCCCCCCCOP(=O)([O-])OCC[N+](C)(C)C
pIC50 (HeLa; cell growth or viability, XTT; 72 h): 5.19

CCc1ccc(-n2cc(CN3CCN(C(=O)c4c(C)nc5ccc(Cl)cn45)CC3)nn2)cc1
CC50 (HeLa; cell growth or viability, resazurin): 58.1 µM

Fc1ccc(-c2csc(NN=Cc3ccc(C(F)(F)F)cc3)n2)cc1
haemolysis (haemolysis; human; 50 µM, 30 min, pH 7.4): 25.7%

Cc1ccn2c(C(=O)N3CCN(Cc4cn(-c5ccc(C(F)(F)F)cc5)nn4)CC3)c(C)nc2c1
CC50 (HeLa; cell growth or viability, resazurin): > 100 µM

CCOP(=O)(OCC)[C@@H]1C[C@H](n2cc(-c3ccccc3)nn2)ON1C
CC50 (HeLa; cell growth or viability; 72 h): > 250 µM

COc1ccc(S(=O)(=O)Nc2cc(OC)c(NC(=O)CCCl)cc2OC)cc1
pIC50 (HeLa; cell growth or viability, XTT; 72 h): 4.80

Fc1ccc(-c2csc(NN=Cc3ccccc3C(F)(F)F)n2)cc1
haemolysis (haemolysis; human; 100 µM, 30 min, pH 7.4): 45.7%

CCOP(=O)(OCC)[C@@H]1C[C@H](n2cc(Cn3cnc4c(N)ncnc43)nn2)ON1C (relative stereo)
CC50 (HEL; cell growth or viability; 72 h): > 100 µM

Cc1nc2ccc(Cl)cn2c1C(=O)N1CCN(Cc2cn(-c3ccc([N+](=O)[O-])cc3)nn2)CC1
CC50 (HeLa; cell growth or viability, resazurin): > 100 µM

COc1c(F)cccc1C=NNc1nc(-c2ccc(F)cc2)cs1
haemolysis (haemolysis; human; 50 µM, 30 min, pH 7.4): 20%
